The source made the active and inactive calls. The calls are words filed in the database; no cut-off is given here.
How the values were obtained:
Cryptococcus neoformans [1] = experiment: Induction of cell membrane permeabilization in Cryptococcus neoformans var. grubii assessed as release of metabolites at 0.5 mM after 2 hrs by […] cell NMR spectroscopy; assay type: functional, organism-based
Cryptococcus neoformans [2] = experiment: Induction of cell death in Cryptococcus neoformans var. grubii at 0.5 mM after 2 hrs by […] cell NMR spectroscopy; assay type: functional, organism-based
Escherichia coli [3] = experiment: Induction of bacteriolysis in Escherichia coli DH5[alpha] assessed as induction of morphological changes at 100 uM by scanning electron microscopy; assay type: functional, organism-based
Cryptococcus neoformans [4] = experiment: Induction of cell membrane permeabilization in Cryptococcus neoformans var. grubii at 0.5 mM after 2 hrs by […] cell NMR spectroscopy; assay type: functional, organism-based
HEK293 [5] = experiment: Toxicity in HEK293 cells assessed as reduction in cell viability at =>100 uM incubated for 24 hrs by MTT assay; assay type: cell-based; settings: human, hek293, 24 h
Outline: (§1)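 HEK-293 cells kept in DMEM with 10% FBS and 1% penicillin/streptomycin, 310K, 5% CO2. Seeded at 10^4 cells/well and grown overnight, then exposed to peptide 0–100 µM for 24 h. MTT at 0.3 mg/mL for 3 h, formazan dissolved in DMSO, read at 570 nm; triplicates.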

Candida albicans [6] = experiment: Antimicrobial activity against Candida albicans assessed as induction of microbial killing in presence of 150 mM NaCl measured after overnight recovery by microdilution broth assay; assay type: functional
Outline: (§2)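 Washed mid-log cells in 10 mM phosphate buffer pH 7.4 with 150 mM NaCl, 10^5 CFU/mL; C. albicans grown in YPDU. Peptide 1–100 µM, 4 h at 301K, then medium added and grown overnight with shaking; A630 read. Polymyxin B 10 µM positive control; percent killing reported as MIC50%; triplicates.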

Cryptococcus neoformans [7] = experiment: Induction of cell death in Cryptococcus neoformans var. grubii at 0.5 mM after 1 hr by […] cell NMR spectroscopy; assay type: functional, organism-based
Lipid bilayer [8] = experiment: Induction of cell permeabilization in calcein-entrapped 3:1 DOPE/DOPG large unilamellar vesicles at 30 uM by calcein leakage assay
Outline: (§3)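 LUVs of DOPE/DOPG 3:1 loaded with 70 mM calcein in 10 mM Tris pH 7.4, extruded through 100-nm filters, free dye removed by spin column. Liposomes at 20 µM in 10 mM Tris, 100 mM NaCl pH 7.4, 298K. Peptide added stepwise; emission at 520 nm read 5 min after each addition. Leakage = (F−Fo)/(FT−Fo)×100, with 0.1% Triton X-100 as FT; triplicates.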

Klebsiella pneumoniae = experiment: Antimicrobial activity against Klebsiella pneumoniae incubated for 4 hrs by microdilution broth assay; assay type: functional
Outline: (§4)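 Bacteria grown in nutrient broth at 310K. Mid-log cells washed thrice and resuspended in 10 mM phosphate buffer pH 7.4 at 10^5 CFU/mL. Exposed to peptide 1–100 µM for 4 h at 310K, then medium added and grown overnight with shaking. Growth read at A630, normalized to 10 µM polymyxin B control. MIC90% is the concentration giving 90% growth inhibition; triplicates.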

Escherichia coli [9] = experiment: Induction of bacteriolysis in Escherichia coli DH5[alpha] assessed as induction of distorted cell morphology at 1 times MIC90 by scanning electron microscopy; assay type: functional, organism-based
Candida albicans [10] = experiment: Antimicrobial activity against Candida albicans incubated for 4 hrs by microdilution broth assay; assay type: functional
Outline: as §4, with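 “Yeasts” for “Bacteria”, “YPDU” for “nutrient broth”, “301K.” for “310K.”, “301K,” for “310K,”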

Escherichia coli [11] = experiment: Induction of bacteriolysis in Escherichia coli DH5[alpha] assessed as induction of dents and membrane blebbing at 1 times MIC90 by scanning electron microscopy; assay type: functional, organism-based
Salmonella typhi = experiment: Antimicrobial activity against Salmonella typhi Ty2 incubated for 4 hrs by microdilution broth assay; assay type: functional, Salmonella enterica subsp. enterica serovar Typhi str. Ty2; settings: Salmonella enterica
Lipid bilayer [12] = experiment: Induction of cell permeabilization in calcein-entrapped 3:1 DOPE/DOPG large unilamellar vesicles at 1 to 50 uM by calcein leakage assay; outline: as §3
Escherichia coli [13] = experiment: Induction of bacteriolysis in Escherichia coli DH5[alpha] assessed as induction of non-uniform cell debris with leaked intracellular material at 5 times MIC90 by scanning electron microscopy; assay type: functional, organism-based
[14] = Binding affinity to SDS micelle in presence of MnCl2 by PRE NMR spectroscopy
[15] = Binding affinity to d25-SDS micelles by 1H NMR spectroscopy
Cryptococcus neoformans [16] = experiment: Induction of cell membrane permeabilization in Cryptococcus neoformans var. grubii assessed as release of metabolites at 0.5 mM by […] cell NMR spectroscopy; assay type: functional, organism-based
Escherichia coli [17] = experiment: Induction of bacteriolysis in Escherichia coli DH5[alpha] assessed as induction of cell wall shrinkage at 1 to 5 times MIC90 by scanning electron microscopy; assay type: functional, organism-based
Cryptococcus neoformans [18] = experiment: Induction of cell membrane permeabilization in Cryptococcus neoformans var. grubii at 0.5 mM by […] cell NMR spectroscopy; assay type: functional, organism-based
Escherichia coli [19] = experiment: Induction of bacteriolysis in Escherichia coli DH5[alpha] assessed as induction of intracellular material leakage at 1 to 5 times MIC90 by scanning electron microscopy; assay type: functional, organism-based
HEK293 [20] = experiment: Toxicity in HEK293 cells assessed as reduction in cell viability at 2 to 100 uM incubated for 24 hrs by MTT assay; assay type: cell-based; settings: human, hek293, 24 h; outline: as §1
Cryptococcus neoformans [21] = experiment: Antimicrobial activity against Cryptococcus neoformans var. grubii assessed as induction of microbial killing in presence of 150 mM NaCl measured after overnight recovery by microdilution broth assay; assay type: functional; outline: as §2
Pseudomonas aeruginosa = experiment: Antimicrobial activity against Pseudomonas aeruginosa incubated for 4 hrs by microdilution broth assay; assay type: functional; outline: as §4
Staphylococcus aureus = experiment: Antimicrobial activity against Staphylococcus aureus incubated for 4 hrs by microdilution broth assay; assay type: functional; outline: as §4
Erythrocyte = experiment: Hemolytic activity in human erythrocytes at 1 to 200 uM after 4 hrs by; assay type: ADME, cell-based
Outline: (§5)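 Fresh EDTA-anticoagulated human blood; erythrocytes washed thrice in PBS pH 7.4, 2×10^8 cells/mL, mixed with equal volume of peptide up to 200 µM, shaken at 310K for 1 h and 4 h. Supernatant absorbance at 414 nm measured, normalized to 2% Triton X-100 as 100% lysis; triplicates.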

Cryptococcus neoformans [22] = experiment: Antimicrobial activity against Cryptococcus neoformans var. grubii incubated for 4 hrs by microdilution broth assay; assay type: functional
Outline: as §4, with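 “Yeasts” for “Bacteria”, “YPDU” for “nutrient broth”, “301K.” for “310K.”, “301K,” for “310K,”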

[23] = Binding affinity to DPC micelle by circular dichroism spectroscopy
Outline: (§6)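 Far-UV CD, 250–190 nm, 1-mm quartz cuvette, 100 nm/min, 0.5 nm interval, 3 scans averaged, 298K. Peptide at 25 µM final in deionized water or with 30 mM SDS or DPC micelles.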

[24] = Binding affinity to SDS by circular dichroism spectroscopy; outline: as §6
Lipid bilayer [25] = experiment: Induction of cell permeabilization in calcein-entrapped 3:1 DOPE/DOPG large unilamellar vesicles by calcein leakage assay; outline: as §3
[26] = Hemolytic activity in human erythrocytes assessed as heme release at 1 to 200 uM after 4 hrs by; assay type: ADME, cell-based, Erythrocyte; settings: read-out: Activity; outline: as §5
Escherichia coli [27] = experiment: Antimicrobial activity against Escherichia coli DH5[alpha] incubated for 4 hrs by microdilution broth assay; assay type: functional; outline: as §4
[28] = Binding affinity to DPC micelle in presence of MnCl2 by PRE NMR spectroscopy
Lipid bilayer [29] = experiment: Induction of cell permeabilization in calcein-entrapped 3:1 DOPE/DOPG large unilamellar vesicles at 50 uM measured over period of 7200 secs by calcein leakage assay
Outline: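 Calcein-loaded 3:1 DOPE/DOPG LUVs, 20 µM in 10 mM Tris, 100 mM NaCl pH 7.4, exposed to 50 µM peptide. Emission at 520 nm followed over time at 298K, with a liposome-only control monitored for 2 h.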

Substance	Activity (HEK293 [5]) [%]	MIC50 (Candida albicans [6]) [µM]	Activity (Cryptococcus neoformans [7])	Activity (Lipid bilayer [8]) [%]	MIC90 (Klebsiella pneumoniae) [µM]	Activity (Escherichia coli [9])	MIC90 (Candida albicans [10]) [µM]	Activity (Escherichia coli [11])	MIC90 (Salmonella typhi) [µM]	Activity (Lipid bilayer [12]) [%]	Activity (Escherichia coli [13])	Activity [14]	Activity [15]	Activity (Cryptococcus neoformans [16])	Activity (Escherichia coli [17])	Activity (Cryptococcus neoformans [18])	Activity (Escherichia coli [19])	Activity (HEK293 [20])	MIC50 (Cryptococcus neoformans [21]) [µM]	MIC90 (Pseudomonas aeruginosa) [µM]	other results
H-LKLLRKL-OH	–	–	–	–	–	–	–	–	–	–	–	–	–	–	–	–	–	–	–	–	Activity (Cryptococcus neoformans [1]): inactive; Activity (Cryptococcus neoformans [2]): inactive; Activity (Escherichia coli [3]): inactive; Activity (Cryptococcus neoformans [4]): inactive
H-LKWLKKL-NH2	< 10	50	Active	27	50	Active	50	Active	15	37	Active	Active	Active	Active	Active	Active	Active	Non-Toxic	50	50	MIC90 (Staphylococcus aureus): 50 µM; Activity (Erythrocyte): Non-Toxic; MIC90 (Cryptococcus neoformans [22]): 25 µM; Activity [23]: inactive; Activity [24]: inactive; Activity (Lipid bilayer [25]): Dose-dependent effect; hemolysis at 4 h, up to 200 µM [26]: < 10%; MIC90 (Escherichia coli [27]): 50 µM; Activity [28]: inactive
H-LRWLRRL-NH2	< 10	25	Active	45	15	Active	50	Active	7.5	57	Active	inactive	Active	Active	Active	Active	Active	Non-Toxic	25	10	Activity (Lipid bilayer [29]): Active; MIC90 (Staphylococcus aureus): 50 µM; Activity (Erythrocyte): Non-Toxic; MIC90 (Cryptococcus neoformans [22]): 15 µM; Activity [23]: inactive; Activity [24]: inactive; Activity (Lipid bilayer [25]): Dose-dependent effect; hemolysis at 4 h, up to 200 µM [26]: < 10%; MIC90 (Escherichia coli [27]): 10 µM; Activity [28]: inactive
